High-throughput results (PubChem)
DNMT1 block: human DNMT1 methyltransferase inhibitors, primary screen, biochemical, molecular beacon, fluorescence, HinP1I cleavage, uHTS | DNA (cytosine-5)-methyltransferase 1 (Homo sapiens), P26358 | inhibition (reported as % activation of signal), % at 10 µM | 360,000 compounds, 0.83% hits | AID 588458, 2011; in the data active = inhibition above about 50%
Target sequence (P26358 504-1616 limits assumed): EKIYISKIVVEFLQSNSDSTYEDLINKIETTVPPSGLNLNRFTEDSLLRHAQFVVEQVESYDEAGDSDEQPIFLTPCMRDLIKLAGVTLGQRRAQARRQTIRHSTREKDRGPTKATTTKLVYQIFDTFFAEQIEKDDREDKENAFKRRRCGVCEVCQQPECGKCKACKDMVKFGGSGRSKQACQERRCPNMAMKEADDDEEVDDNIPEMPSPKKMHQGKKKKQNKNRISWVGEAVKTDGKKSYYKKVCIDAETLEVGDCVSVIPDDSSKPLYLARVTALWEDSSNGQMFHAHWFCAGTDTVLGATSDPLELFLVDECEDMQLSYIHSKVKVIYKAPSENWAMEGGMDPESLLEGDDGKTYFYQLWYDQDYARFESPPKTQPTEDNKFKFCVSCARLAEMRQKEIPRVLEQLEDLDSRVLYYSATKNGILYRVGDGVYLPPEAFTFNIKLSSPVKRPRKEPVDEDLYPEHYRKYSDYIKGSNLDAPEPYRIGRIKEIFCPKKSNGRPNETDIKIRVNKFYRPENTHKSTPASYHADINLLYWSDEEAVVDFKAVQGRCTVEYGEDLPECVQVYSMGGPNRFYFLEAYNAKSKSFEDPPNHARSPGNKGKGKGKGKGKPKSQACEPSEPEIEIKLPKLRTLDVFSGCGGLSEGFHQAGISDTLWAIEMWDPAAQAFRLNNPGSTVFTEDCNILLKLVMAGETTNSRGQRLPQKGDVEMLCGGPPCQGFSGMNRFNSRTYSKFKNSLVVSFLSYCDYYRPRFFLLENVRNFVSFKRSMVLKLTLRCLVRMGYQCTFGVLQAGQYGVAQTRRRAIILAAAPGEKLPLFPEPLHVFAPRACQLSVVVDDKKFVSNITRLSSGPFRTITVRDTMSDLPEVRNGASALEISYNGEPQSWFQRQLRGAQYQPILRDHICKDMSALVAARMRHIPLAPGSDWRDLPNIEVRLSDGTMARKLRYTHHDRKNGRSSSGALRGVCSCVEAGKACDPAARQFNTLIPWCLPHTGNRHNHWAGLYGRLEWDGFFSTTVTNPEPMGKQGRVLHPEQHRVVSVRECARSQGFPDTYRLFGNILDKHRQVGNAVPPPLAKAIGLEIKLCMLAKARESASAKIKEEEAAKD
SUMO1-SIM PPI: modulators of SUMO1 protein-protein interactions, primary screen, biochemical, uHTS. Small ubiquitin-related modifier 1 (Homo sapiens), P63165. SUMO1 binding to a labelled peptide, TR-FRET, 1 h. inhibition, % at 20 µM. 360,000 compounds, 0.33% hits; in the data active = inhibition above about 37%
LMPTP inh: LMPTP phosphatase inhibitors, primary screen, biochemical, fluorescence intensity, uHTS; inhibition, % at 20 µM; recombinant LMPTP-A, OMFP fluorogenic substrate; AID 651560, 2012; 360,000 compounds, 0.22% hits;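 active = compounds that cut the enzyme signal by at least half of the control window in the single-dose screen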;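 note: plate controls were DMSO wells with enzyme plus substrate for no effect and substrate without enzyme for full effect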
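Test system: LMPTP-A phosphatase enzyme. Amount: LMPTP-A at 0.625 nM final in the reaction. Reagent: OMFP substrate, 400 µM final. Times: 50 min at room temperature. Signal: endpoint fluorescence intensity from OMFP dephosphorylation. Read-out basis: % inhibition. Benchmarks: no-enzyme and uninhibited controls.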
STEP block: STEP phosphatase inhibitors, primary screen, biochemical, fluorescence intensity, uHTS; Tyrosine-protein phosphatase non-receptor type 5 (Homo sapiens), P54829; recombinant STEP, OMFP fluorogenic substrate; inhibition, % at 20 µM; 360,000 compounds, 0.25% hits; AID 588621, 2011;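 active = inhibition at 20 µM, scaled per plate between control wells, above about 37%, limit read from the data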;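 note: 0% = DMSO with enzyme and substrate and 100% = substrate only without enzyme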
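Material: STEP (striatal-enriched tyrosine phosphatase) enzyme, cell-free | Medium: 50 mM Bis-Tris pH 6.0 with 2.5 mM DTT and 0.005% Tween 20 | Read-out: Percent inhibition scaled to no-enzyme and uninhibited-enzyme controls, plate-pattern corrected | Signal: Fluorescence read at 480 nm ex / 540 nm em | Times: 20 min reaction, room temperature, in the dark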
NadD inh: inhibitors of S. aureus NadD, primary screen, biochemical, colorimetric, uHTS; purified NadD enzyme, colorimetric absorbance read-out; 360,000 compounds, 0.78% hits; AID 602399, 2012; Nicotinate-nucleotide adenylyltransferase NadD (Staphylococcus aureus N315); inhibition, % at 20 µM; in the data active = inhibition above about 26%
Scp1 inh: Scp-1 phosphatase inhibitors, primary screen, biochemical, colorimetric, uHTS | inhibition, % at 20 µM | 340,000 compounds, 0.88% hits | Carboxy-terminal domain RNA polymerase II polypeptide A small phosphatase 1 (Homo … | Recombinant Scp1, phosphopeptide, malachite green phosphate absorbance;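 active = inhibition above about 50% at 20 µM, limit read from the data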;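 note: plate controls were DMSO wells with enzyme for no effect and wells lacking enzyme for full effect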
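System: SCP-1 catalytic domain; Reagent: Phospho 17-mer peptide substrate; Doses: one concentration, 20 µM, with 1.0% DMSO; Incubation: 45 min room-temperature reaction, 5 min colour, 30 min stabiliser; Signal: Phosphate-binding colour reagent, absorbance read at 630 nm.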
DNMT1 inh conf: DNMT1 methyltransferase inhibitor retest, confirmation, biochemical, molecular beacon, fluorescence, single concentration; shares compounds with DNMT1 block; inhibition, % at 10 µM; 2,300 compounds, 8% hits; DNMT1 molecular beacon HinP1I cleavage;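 active = average inhibition of at least 30% in the single-concentration confirmation test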
Beacon interf: beacon fluorescence artifact counter-screen; 2,300 compounds, 1% hits; DNMT1 molecular beacon spectral interference counterscreen, fluorescence 485/520; AID 602387; shares compounds with DNMT1 block; activation (fluorescence interference), % at 10 µM;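 active = activation of at least 30% at 10 µM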;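 note: DNMT1 catalytic domain with a HinP1I cleavage step and a FAM/dabcyl DNA beacon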
Numbers without * were called inactive; · = no result shown. In the library only some 2.4% were active in any assay of this set; here they are far more common.

SMILES | DNMT1 block | SUMO1-SIM PPI | LMPTP inh | STEP block | NadD inh | Scp1 inh | DNMT1 inh conf | Beacon interf
Cc1nn(CCCC(=O)NCc2ccc(Cl)cc2)c(C)c1[N+](=O)[O-] | 69* | -2 | -1 | 1 | -10 | -11 | 2 | 1
CCOC(=O)c1sc(NC(=O)/C=C/c2c(F)cccc2Cl)nc1C | 60* | 1 | 7 | 0 | -4 | -5 | 0 | -2
COC(=O)c1ccccc1S(=O)(=O)NNC(=O)c1nn(C)c(=O)c2ccccc12 | 53* | 12 | -1 | -1 | 1 | -4 | 5 | 6
CC(C)(C)CN1CCNC[C@H]1Cc1ccc(O)cc1 | 76* | 11 | 0 | 2 | -6 | 0 | 3 | 4
CCc1ccc(C(=O)COC(=O)c2cc([N+](=O)[O-])ccc2NCCO)cc1 | 90* | -16 | 1 | 3 | -10 | -9 | 5 | 7
C/C(=N\NS(=O)(=O)c1ccc(C)c([N+](=O)[O-])c1)c1cccs1 | -2 | -10 | 0 | -2 | -1 | -5 | · | ·
Cc1cc(Cl)ccc1OCC(=O)Nc1cccc(S(=O)(=O)NC2=NCCCCC2)c1 | 95* | 7 | 1 | -2 | -1 | 2 | 3 | 2
Cc1ccc(NC(=O)c2nc[nH]c2C(=O)NCCCCNC(=O)c2[nH]cnc2C(=O)Nc2ccc(C)cc2)cc1 | 89* | 3 | 2 | -4 | 27 | -9 | 2 | -4
COc1cccc(NC(=O)Nc2cc(C(=O)NCC3CCCO3)ccc2N2CC3CC(C2)c2cccc(=O)n2C3)c1 (stereo unspecified) | 1 | -2 | 1 | -4 | 5 | -5 | · | ·
COc1ccc(O)c(-c2cc(-c3ccccc3[N+](=O)[O-])[nH]n2)c1 | 86* | -5 | -1 | 0 | 1 | -2 | 3 | 6
C[C@H](CO)N1C[C@H](C)[C@@H](CN(C)S(=O)(=O)c2ccccc2)Oc2ccc(NS(=O)(=O)c3ccccc3)cc2C1=O | 3 | 0 | -1 | -2 | 3 | 24 | · | ·
CCc1ccc(NC(=O)Cn2c(=O)oc3cc(S(=O)(=O)N4CCOCC4)ccc32)cc1 | 3 | -2 | 1 | -2 | 9 | 7 | · | ·
O=C(Nc1ccc2c(c1)OCCO2)C(CCc1ccccc1)N(Cc1ccccc1)Cc1ccccc1 (stereo unspecified) | -1 | 2 | 4 | 3 | 3 | · | · | ·
CCCCN1CCNC[C@H]1Cc1ccc(O)cc1 | 2 | 5 | -3 | 1 | -4 | 2 | · | ·
C=CCn1c(N)c(C(=O)OC(C)CC)c2nc3ccccc3nc21 (stereo unspecified) | 70* | 38 | 9 | 1 | -5 | 1 | 8 | 7
Cc1ccc(C)n1NC(=O)c1ccc(Cl)cc1 | -3 | 0 | 1 | -3 | 9 | -6 | · | ·
COCCNCC(=O)Nc1ccc(C)c(S(=O)(=O)N2CCCCC2)c1 | -1 | 0 | 0 | -1 | -1 | -10 | · | ·
Cc1ccc(C)c(OCC(=O)N/N=C/c2c(C)nn(-c3ccccc3)c2Cl)c1C | 53* | 1 | -2 | 4 | 1 | -10 | 0 | 0
Cc1ccc(NC(=O)c2cc(S(=O)(=O)N3CCc4ccccc43)cn2C)cc1C | -10 | 0 | 3 | -3 | 5 | -17 | · | ·
NC(=O)CC(NC(=O)Cc1ccc(Br)cc1)c1ccc(N2CCCCCCC2)c([N+](=O)[O-])c1 (stereo unspecified) | 65* | 0 | -1 | 2 | -11 | -3 | -1 | 2
CC1=C(C(=O)Nc2ccccc2)C(c2ccc(C)o2)n2c(s/c(=C/c3ccccc3)c2=O)=N1 (stereo unspecified) | 84* | -7 | 1 | 1 | 19 | 1 | 3 | 0
Cc1cc2c(cc1S(=O)(=O)N(C)c1ccccc1)NC(=O)CO2 | 0 | 4 | -1 | 1 | -5 | -6 | · | ·
CCCc1c(C)[nH]c2ccc(C(=O)O)cc2c1=S | 93* | 96* | 9 | 4 | 9 | 39 | 15 | 1
CC(=O)Nc1ccc(N2C(=O)c3cccc4c(O)ccc(c34)C2=O)cc1 | 51* | -105 | -1 | -32 | 5 | 12 | 106* | 99*
CCCCCCc1c(C)c2ccc(OCC(=O)N[C@@H](Cc3ccccc3)C(=O)O)cc2oc1=O | 61* | 14 | 2 | -1 | 13 | 37 | 4 | -3
SMILES | DNMT1 block | SUMO1-SIM PPI | LMPTP inh | STEP block | NadD inh | Scp1 inh | DNMT1 inh conf | Beacon interf
O=C1N(Cc2cccc(Cl)c2)C[C@@H]2C[C@@H](c3cccn3-c3cccnc3)N3CCC[C@@]123 | 78* | 2 | 2 | 5 | 11 | 0 | 2 | 2
Clc1ccc(-c2cc3nc(NCc4cccc(Cl)c4)ccn3n2)cc1 | 79* | 7 | 4 | 3 | 3 | · | 6 | 9
Cc1nc(SCC(=O)Nc2c(C)n(C)n(-c3ccccc3)c2=O)c2cnn(-c3ccccc3)c2n1 | -2 | 4 | 1 | 2 | 4 | -8 | · | ·
COc1ccc(C)cc1S(=O)(=O)Nc1cccc(Cl)c1 | -6 | 1 | 1 | 1 | -5 | -5 | · | ·
COCCn1nnnc1C(c1ccc(C)cc1)N1CCN(Cc2ccc3c(c2)OCO3)CC1 (stereo unspecified) | 0 | -2 | -1 | 1 | -8 | 4 | · | ·
CC(C)(C)OC(=O)NCc1ccc(NC(=O)c2nc[nH]c2C(=O)NCCCNC(=O)c2[nH]cnc2C(=O)Nc2ccc(CNC(=O)OC(C)(C)C)cc2)cc1 | 60* | 2 | -4 | -4 | 17 | 1 | 1 | -2
COc1ccc(Cl)cc1NC(=O)CSc1sc2c(O)cc(=O)[nH]c2c1C#N | 12 | 1 | 22 | 11 | 3 | 41 | · | ·
O=C(COC(=O)/C=C/c1ccccc1F)Nc1nnc(-c2ccccc2)o1 | 1 | -5 | 0 | 1 | 5 | -9 | · | ·
O=C1c2cccc3c(O)ccc(c23)C(=O)N1Cc1ccco1 | 95* | -104 | -3 | -72 | -7 | 12 | 133* | 116*
N#Cc1c(-c2ccccc2)nc(SCC(=O)N(c2ccccc2)c2ccccc2)[nH]c1=O | 0 | 8 | 1 | -1 | 16 | -7 | · | ·
CCc1ccc([C@H]2C(C(=O)O)=C[C@@H](CC)N2S(=O)(=O)c2ccc(C)cc2)cc1 | 74* | 2 | -2 | 2 | -1 | 8 | 4 | 1
Cc1cccc(N=C2NC(=O)/C(=C/c3cccn3C)S2)c1C | -4 | -13 | 2 | -2 | -5 | -7 | · | ·
C=C(C)C1CC=C(C)/C(=N/NC(=O)C2CC2c2ccccc2)C1 (stereo unspecified) | 1 | 4 | 1 | 2 | -4 | -3 | · | ·
C#CCSc1nnc(-c2sc(-c3ccccc3)nc2C)n1C | -2 | -12 | 0 | 11 | 8 | -2 | · | ·
